Our source for the Activity, Ratio EC50 and EC50 values is ChEMBL document CHEMBL1145440, “SAR and QSAR studies on the N-terminally acylated pentapeptide agonists for GPR54” (J Med Chem, 2007).

Assay [1] deals with T1, KiSS-1 receptor (Homo sapiens, UniProt Q969F8). Briefly: Agonist activity at GPR54 expressed in CHO cells assessed as intracellular calcium mobilization at 10 nM relative to KP-10. The format is functional, cell-based. The procedure, abridged:
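FLIPR Fluo3 Ca2+ mobilization in CHO/dhfr cells stably expressing GPR54, read over 40 s. Peptide tested at 10 nM (n = 3). Maximum signal expressed as a percentage of the maximum induced by 1 µM KP-10 (n = 3).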
(Calcium assays in cells follow changes in intracellular calcium, usually with a dye or a luminescent sensor.)

The target of assay [2] is T1, KiSS-1 receptor. Kind of assay: Ratio of EC50 of drug for GPR54 to EC50 of KP-10 for GPR54. The format is functional. The method, boiled down: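 Q calculated as EC50(compound)/EC50(KP-10), with KP-10 run as control on each FLIPR Ca2+ plate (GPR54/CHO cells) to correct for plate-to-plate variation.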
In assay [3] the target is T1, KiSS-1 receptor. Briefly: Agonist activity at GPR54 expressed in CHO cells assessed as intracellular calcium mobilization. The format is functional, cell-based.

Square brackets hold non-standard residues; d marks the D form. Peptide text beside a SMILES is read from it. Trx = NC[C@H]1CC[C@H](C(=O)O)CC1; 4Amb = NCc1ccc(C(=O)O)cc1; 3Abz = Nc1cccc(C(=O)O)c1; 4Abz = Nc1ccc(C(=O)O)cc1; 2Abz = Nc1ccccc1C(=O)O; Ahx = NCCCCCC(=O)O

T1 sequence (Q969F8 whole entry): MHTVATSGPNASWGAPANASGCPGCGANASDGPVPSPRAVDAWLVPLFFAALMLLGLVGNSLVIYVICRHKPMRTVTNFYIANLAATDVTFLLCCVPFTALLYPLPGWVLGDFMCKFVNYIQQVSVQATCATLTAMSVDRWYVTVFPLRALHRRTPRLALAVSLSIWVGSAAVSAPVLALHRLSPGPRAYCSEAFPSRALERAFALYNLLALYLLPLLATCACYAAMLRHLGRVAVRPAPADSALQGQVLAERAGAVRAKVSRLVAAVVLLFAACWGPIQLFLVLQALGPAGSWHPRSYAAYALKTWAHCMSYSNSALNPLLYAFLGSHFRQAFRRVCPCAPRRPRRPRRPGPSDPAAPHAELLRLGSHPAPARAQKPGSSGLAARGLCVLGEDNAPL

With `CC(C)C[C@H](NC(=O)CNC(=O)[C@H](Cc1ccccc1)NC(=O)c1ccc[nH]1)C(=O)N[C@@H](CCCNC(=N)N)C(=O)N[C@@H](Cc1c[nH]c2ccccc12)C(N)=O`, the Activity on KiSS-1 receptor [1] was found to be 95.8%. For the same compound, the Ratio EC50 on KiSS-1 receptor [2] was found to be 1.7. `CC(C)C[C@H](NC(=O)CNC(=O)[C@H](Cc1ccccc1)NC(=O)c1ccc(CN(Cc2ccccn2)Cc2ccccn2)cc1)C(=O)N[C@@H](CCCNC(=N)N)C(=O)N[C@@H](Cc1c[nH]c2ccccc12)C(N)=O`: the Activity on KiSS-1 receptor [1] was found to be 88.9%.

As usually defined, the EC50 is the concentration that produces a half-maximal response. On to `CC(C)C[C@H](NC(=O)CNC(=O)[C@H](Cc1ccccc1)NC(=O)c1c(F)c(F)c(F)c(F)c1F)C(=O)N[C@@H](CCCNC(=N)N)C(=O)N[C@@H](Cc1c[nH]c2ccccc12)C(N)=O`, for which the EC50 on KiSS-1 receptor [3] was > 100 nM. For the same compound, the Activity at KiSS-1 receptor [1] turned out to be 0.6%. Turning to `CC(C)C[C@H](NC(=O)CNC(=O)[C@H](Cc1ccccc1)NC(=O)c1ccccc1OC(=O)c1ccccc1O)C(=O)N[C@@H](CCCNC(=N)N)C(=O)N[C@@H](Cc1c[nH]c2ccccc12)C(N)=O`, at KiSS-1 receptor [3], the EC50 was 3 nM. For the same compound, the Activity at KiSS-1 receptor [1] worked out at 92.1%. For the same compound, at KiSS-1 receptor [2], the Ratio EC50 amounted to 4. Taken in the same sequence, the figures for `CC(C)C[C@H](NC(=O)CNC(=O)[C@H](Cc1ccccc1)NC(=O)c1ccc(CNCc2ccccn2)cc1)C(=O)N[C@@H](CCCNC(=N)N)C(=O)N[C@@H](Cc1c[nH]c2ccccc12)C(N)=O` were 2.7 nM, 89.3% and 4.5.

As for `CC(=O)NCc1ccc(C(=O)N[C@@H](Cc2ccccc2)C(=O)NCC(=O)N[C@@H](CC(C)C)C(=O)N[C@@H](CCCNC(=N)N)C(=O)N[C@@H](Cc2c[nH]c3ccccc23)C(N)=O)cc1` (Ac-[4Amb]FGLRW-NH2), the Activity at KiSS-1 receptor [1] was 101%. On to `CC(C)C[C@H](NC(=O)CNC(=O)[C@H](Cc1ccccc1)NC(=O)c1cccnc1)C(=O)N[C@@H](CCCNC(=N)N)C(=O)N[C@@H](Cc1c[nH]c2ccccc12)C(N)=O`, for which, at KiSS-1 receptor [3], the EC50 was determined as 3 nM. Besides, the Activity at KiSS-1 receptor [1] worked out at 93.5%. The Ratio EC50 at KiSS-1 receptor [2] worked out at 4.1.

With `CC(C)C[C@H](NC(=O)CNC(=O)[C@H](Cc1ccccc1)NC(=O)c1cccc(O)c1)C(=O)N[C@@H](CCCNC(=N)N)C(=O)N[C@@H](Cc1c[nH]c2ccccc12)C(N)=O`, the EC50 on KiSS-1 receptor [3] is 1.2 nM. For the same compound, on KiSS-1 receptor [1], the Activity stood at 99.7%. In addition, the Ratio EC50 at KiSS-1 receptor [2] stood at 1.6. In the case of `CC(C)C[C@H](NC(=O)CNC(=O)[C@H](Cc1ccccc1)NC(=O)c1ccc(CO)cc1)C(=O)N[C@@H](CCCN=C(N)N)C(=O)N[C@@H](Cc1c[nH]c2ccccc12)C(N)=O`, the EC50 at KiSS-1 receptor [3] was determined as 3 nM. For `CC(C)C[C@H](NC(=O)CNC(=O)[C@H](Cc1ccccc1)NC(=O)c1ccccc1N)C(=O)N[C@@H](CCCNC(=N)N)C(=O)N[C@@H](Cc1c[nH]c2ccccc12)C(N)=O` (H-[2Abz]FGLRW-NH2), the EC50 at KiSS-1 receptor [3] was determined as 3.1 nM. Also, at KiSS-1 receptor [1], the Activity was found to be 94%. The Ratio EC50 on KiSS-1 receptor [2] was determined as 2.8. Turning to `CC(C)C[C@H](NC(=O)CNC(=O)[C@H](Cc1ccccc1)NC(=O)c1ccc(CO)cc1)C(=O)N[C@@H](CCCNC(=N)N)C(=O)N[C@@H](Cc1c[nH]c2ccccc12)C(N)=O`, the Activity on KiSS-1 receptor [1] turned out to be 95.4%. For the same compound, the Ratio EC50 on KiSS-1 receptor [2] turned out to be 4.7. Consider `CC(C)C[C@H](NC(=O)CNC(=O)[C@H](Cc1ccccc1)NC(=O)c1ccc(Cl)cc1)C(=O)N[C@@H](CCCNC(=N)N)C(=O)N[C@@H](Cc1c[nH]c2ccccc12)C(N)=O`, for which the Activity on KiSS-1 receptor [1] amounted to 91.8%. Take `CC(C)C[C@H](NC(=O)CNC(=O)[C@H](Cc1ccccc1)NC(=O)c1ccc(CN)cc1)C(=O)N[C@@H](CCCNC(=N)N)C(=O)N[C@@H](Cc1c[nH]c2ccccc12)C(N)=O` (H-[4Amb]FGLRW-NH2): at KiSS-1 receptor [3], the EC50 was 3.1 nM. Also, at KiSS-1 receptor [1], the Activity stood at 96.5%. For the same compound, on KiSS-1 receptor [2], the Ratio EC50 came out at 3.4.

`CC(C)C[C@H](NC(=O)CNC(=O)[C@H](Cc1ccccc1)NC(=O)c1ccc(O)cc1)C(=O)N[C@@H](CCCNC(=N)N)C(=O)N[C@@H](Cc1c[nH]c2ccccc12)C(N)=O`: on KiSS-1 receptor [1], the Activity stood at 94.6%. The same measure, in the same setting: then `CC(C)C[C@H](NC(=O)CNC(=O)[C@H](Cc1ccccc1)NC(=O)c1c[nH]cn1)C(=O)N[C@@H](CCCNC(=N)N)C(=O)N[C@@H](Cc1c[nH]c2ccccc12)C(N)=O`, with 88.4%.

On to `CC(C)C[C@H](NC(=O)CNC(=O)[C@H](Cc1ccccc1)NC(=O)c1cc(O)c(O)c(O)c1)C(=O)N[C@@H](CCCNC(=N)N)C(=O)N[C@@H](Cc1c[nH]c2ccccc12)C(N)=O`, for which the Activity at KiSS-1 receptor [1] amounted to 1%. `CC(C)C[C@H](NC(=O)CNC(=O)[C@H](Cc1ccccc1)NC(=O)c1cccc(N)c1)C(=O)N[C@@H](CCCNC(=N)N)C(=O)N[C@@H](Cc1c[nH]c2ccccc12)C(N)=O` (H-[3Abz]FGLRW-NH2): the EC50 on KiSS-1 receptor [3] was found to be 4.7 nM. In addition, the Activity at KiSS-1 receptor [1] amounted to 88.5%. The Ratio EC50 at KiSS-1 receptor [2] amounted to 4.2.

On to `CC(C)C[C@H](NC(=O)CNC(=O)[C@H](Cc1ccccc1)NC(=O)c1ccc(CN(Cc2ccccc2)Cc2ccccc2)cc1)C(=O)N[C@@H](CCCNC(=N)N)C(=O)N[C@@H](Cc1c[nH]c2ccccc12)C(N)=O`, for which the Activity on KiSS-1 receptor [1] was found to be 9.3%. With `CC(C)C[C@H](NC(=O)CNC(=O)[C@H](Cc1ccccc1)NC(=O)c1ccc([N+](=O)[O-])cc1)C(=O)N[C@@H](CCCNC(=N)N)C(=O)N[C@@H](Cc1c[nH]c2ccccc12)C(N)=O`, on KiSS-1 receptor [3], the EC50 is 1 nM. On KiSS-1 receptor [1], the Activity turned out to be 94.3%. For the same compound, the Ratio EC50 on KiSS-1 receptor [2] stood at 1.5. On to `CC(C)C[C@H](NC(=O)CNC(=O)[C@H](Cc1ccccc1)NC(=O)c1ccccn1)C(=O)N[C@@H](CCCN=C(N)N)C(=O)N[C@@H](Cc1c[nH]c2ccccc12)C(N)=O`, for which, on KiSS-1 receptor [3], the EC50 came to 0.8 nM. `CC(C)C[C@H](NC(=O)CNC(=O)[C@H](Cc1ccccc1)NC(=O)c1ccc(N)cc1)C(=O)N[C@@H](CCCNC(=N)N)C(=O)N[C@@H](Cc1c[nH]c2ccccc12)C(N)=O` (H-[4Abz]FGLRW-NH2): at KiSS-1 receptor [1], the Activity worked out at 90.4%. For `CC(C)C[C@H](NC(=O)CNC(=O)[C@H](Cc1ccccc1)NC(=O)c1cc(O)c(O)c(O)c1)C(=O)N[C@@H](CCCN=C(N)N)C(=O)N[C@@H](Cc1c[nH]c2ccccc12)C(N)=O`, the EC50 on KiSS-1 receptor [3] was > 100 nM. Take `COc1ccc(C(=O)N[C@@H](Cc2ccccc2)C(=O)NCC(=O)N[C@@H](CC(C)C)C(=O)N[C@@H](CCCNC(=N)N)C(=O)N[C@@H](Cc2c[nH]c3ccccc23)C(N)=O)cc1`: the EC50 on KiSS-1 receptor [3] is 1.2 nM. Moreover, the Activity on KiSS-1 receptor [1] was 104%. Besides, the Ratio EC50 on KiSS-1 receptor [2] is 1.6. On to `CC(C)C[C@H](NC(=O)CNC(=O)[C@H](Cc1ccccc1)NC(=O)c1ccc(F)cc1)C(=O)N[C@@H](CCCNC(=N)N)C(=O)N[C@@H](Cc1c[nH]c2ccccc12)C(N)=O`, for which the Activity on KiSS-1 receptor [1] was determined as 95.6%. With `CC(C)C[C@H](NC(=O)CNC(=O)[C@H](Cc1ccccc1)NC(=O)c1ccccc1O)C(=O)N[C@@H](CCCNC(=N)N)C(=O)N[C@@H](Cc1c[nH]c2ccccc12)C(N)=O`, the Activity at KiSS-1 receptor [1] is 90.1%. In addition, on KiSS-1 receptor [2], the Ratio EC50 came to 6.6. In the case of `CC(C)C[C@H](NC(=O)CNC(=O)[C@H](Cc1ccccc1)NC(=O)c1ccncc1)C(=O)N[C@@H](CCCNC(=N)N)C(=O)N[C@@H](Cc1c[nH]c2ccccc12)C(N)=O`, the EC50 on KiSS-1 receptor [3] came to 1.7 nM. For the same compound, the Activity at KiSS-1 receptor [1] is 102%. Further, on KiSS-1 receptor [2], the Ratio EC50 amounted to 2.4.

Consider `CC(C)C[C@H](NC(=O)CNC(=O)[C@H](Cc1ccccc1)NC(=O)c1ccc(NC(=N)N)cc1)C(=O)N[C@@H](CCCNC(=N)N)C(=O)N[C@@H](Cc1c[nH]c2ccccc12)C(N)=O`, for which, at KiSS-1 receptor [3], the EC50 worked out at 1.7 nM. Moreover, the Activity on KiSS-1 receptor [1] is 91.2%. Further, the Ratio EC50 on KiSS-1 receptor [2] stood at 2.9. As to `CC(C)C[C@H](NC(=O)CNC(=O)[C@H](Cc1ccccc1)NC(=O)[C@H]1CC[C@H](CN)CC1)C(=O)N[C@@H](CCCNC(=N)N)C(=O)N[C@@H](Cc1c[nH]c2ccccc12)C(N)=O` (H-[Trx]FGLRW-NH2), the Activity at KiSS-1 receptor [1] worked out at 9.9%. As for `CC(C)C[C@H](NC(=O)CNC(=O)[C@H](Cc1ccccc1)NC(=O)c1ccccc1O)C(=O)N[C@@H](CCCN=C(N)N)C(=O)N[C@@H](Cc1c[nH]c2ccccc12)C(N)=O`, the EC50 at KiSS-1 receptor [3] was 5 nM. Consider `CC(C)C[C@H](NC(=O)CNC(=O)[C@H](Cc1ccccc1)NC(=O)CCCCCN)C(=O)N[C@@H](CCCNC(=N)N)C(=O)N[C@@H](Cc1c[nH]c2ccccc12)C(N)=O` (H-[Ahx]FGLRW-NH2), for which the Activity on KiSS-1 receptor [1] was determined as 1.6%. `CC(C)C[C@H](NC(=O)CNC(=O)[C@H](Cc1ccccc1)NC(=O)c1ccc(CNCc2ccccc2)cc1)C(=O)N[C@@H](CCCNC(=N)N)C(=O)N[C@@H](Cc1c[nH]c2ccccc12)C(N)=O`: the EC50 on KiSS-1 receptor [3] turned out to be 3.3 nM. The Activity at KiSS-1 receptor [1] was determined as 86.5%. Moreover, the Ratio EC50 at KiSS-1 receptor [2] came out at 5.6. Turning to `CC(C)C[C@H](NC(=O)CNC(=O)[C@H](Cc1ccccc1)NC(=O)c1ccc(CNC(=N)N)cc1)C(=O)N[C@@H](CCCNC(=N)N)C(=O)N[C@@H](Cc1c[nH]c2ccccc12)C(N)=O`, at KiSS-1 receptor [1], the Activity worked out at 93.7%. Consider `CC(C)C[C@H](NC(=O)CNC(=O)[C@H](Cc1ccccc1)NC(=O)c1ccc[nH]1)C(=O)N[C@@H](CCCN=C(N)N)C(=O)N[C@@H](Cc1c[nH]c2ccccc12)C(N)=O`, for which the EC50 on KiSS-1 receptor [3] came out at 2 nM.
